Results: ChEMBL document CHEMBL3739331, “Synthesis and Bioactivities of Kanamycin B-Derived Cationic Amphiphiles” (J Med Chem, 2015)
Converted amounts (≈) assume the structure as drawn. The source made the active and inactive calls. No cut-off for these calls is given here.

Key:
Candida albicans [1] = assay: Antifungal activity against azole-resistant Candida albicans ATCC 10231 after 48 hrs by microbroth dilution method; assay type: functional; details: ATCC 10231, 48 h
In short: (§1)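 Yeast MIC by broth microdilution, run in duplicate. The aminoglycoside compounds are read as MIC-0 (complete inhibition). Azoles are read as MIC-2 (50% inhibition).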

Candida albicans [2] = assay: Antifungal activity against azole-resistant Candida albicans MYA-1003 after 48 hrs by microbroth dilution method; assay type: functional; details: MYA-1003, 48 h; in short: as §1
Klebsiella pneumoniae = assay: Antibacterial activity against Klebsiella pneumoniae ATCC 27736 by microdilution method; assay type: functional
In short: (§2)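 Broth microdilution MIC against the named bacterial strain, reported in μg/mL; each determination run at least in duplicate.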

Salmonella enterica = assay: Antibacterial activity against Salmonella enterica ATCC 14028 by microdilution method; assay type: functional; in short: as §2
Staphylococcus aureus [3] = assay: Antibacterial activity against Staphylococcus aureus NRS382 (USA 100) by microdilution method; assay type: functional; in short: as §2
Candida albicans [4] = assay: Antifungal activity against azole-resistant Candida albicans MYA-1237 after 48 hrs by microbroth dilution method; assay type: functional; details: MYA-1237, 48 h; in short: as §1
Candida albicans [5] = assay: Antifungal activity against azole-resistant Candida albicans ATCC 64124 after 48 hrs by microbroth dilution method; assay type: functional; details: ATCC 64124, 48 h; in short: as §1
Bacillus subtilis = assay: Antibacterial activity against Bacillus subtilis 168 by microdilution method; assay type: functional; details: subsp. subtilis str. 168; in short: as §2
Staphylococcus aureus [6] = assay: Antibacterial activity against Staphylococcus aureus NRS22 (USA 600) by microdilution method; assay type: functional; in short: as §2
Serratia marcescens = assay: Activity of Serratia marcescens AAC(6')-2d assessed as compound acetylation activity by Ellman's method
[7] = Hemolytic activity against mouse RBC at 7.8 ug/ml after 60 mins; assay type: ADME, cell-based, Erythrocyte; details: red blood cells, read-out: Activity
Pseudomonas aeruginosa = assay: Antibacterial activity against Pseudomonas aeruginosa ATCC 27853 by microdilution method; assay type: functional; in short: as §2
[8] = system: Mycobacterium tuberculosis; assay: Activity of Mycobacterium tuberculosis AAC(2')-1c assessed as compound acetylation activity by Ellman's method
Staphylococcus aureus [9] = assay: Antibacterial activity against Staphylococcus aureus ATCC 29213 by microdilution method; assay type: functional; in short: as §2
[10] = system: Mycolicibacterium smegmatis; assay: Antibacterial activity against Mycobacterium smegmatis MC2 155 by microdilution method; assay type: functional; details: str. MC2 155
In short: (§3)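 Broth microdilution MIC, in μg/mL, against a panel of Gram-positive and Gram-negative strains. Run at least in duplicate.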

[11] = system: Staphylococcus epidermidis; assay: Antibacterial activity against Staphylococcus epidermidis ATCC 12228 by microdilution method; assay type: functional; in short: as §2
Candida albicans [12] = assay: Antifungal activity against azole-resistant Candida albicans ATCC 90819 after 48 hrs by microbroth dilution method; assay type: functional; details: ATCC 90819, 48 h; in short: as §1
[13] = Activity of AAC(3)-4 (unknown origin) assessed as compound acetylation activity by Ellman's method
[14] = Hemolytic activity against mouse RBC at 100 to 500 ug/ml after 60 mins; assay type: ADME, cell-based; details: erythrocyte, 1 h
[15] = Hemolytic activity against mouse RBC at 62.5 ug/ml after 60 mins; assay type: ADME, cell-based, Erythrocyte; details: red blood cells, read-out: Activity
Staphylococcus aureus [16] = assay: Antibacterial activity against methicillin-resistant Staphylococcus aureus by microdilution method; assay type: functional; in short: as §3
[17] = system: Bacillus subtilis subsp. subtilis str. 168; assay: Activity of Bacillus subtilis 168 APH(2'')-1a assessed as compound phosphorylation activity by Ellman's method
Staphylococcus aureus [18] = assay: Antibacterial activity against Staphylococcus aureus NRS383 (USA 200) by microdilution method; assay type: functional; in short: as §2
Enterococcus = assay: Antibacterial activity against vancomycin-resistant Enterococcus by microdilution method; assay type: functional; in short: as §3
Candida albicans [19] = assay: Antifungal activity against azole-susceptible Candida albicans ATCC MYA-2876 after 48 hrs by microbroth dilution method; assay type: functional; details: ATCC MYA-2876, 48 h; in short: as §1
Escherichia coli = assay: Antibacterial activity against Escherichia coli MC1061 by microdilution method; assay type: functional; in short: as §3
Staphylococcus aureus [20] = assay: Antibacterial activity against Staphylococcus aureus NRS385 (USA 300) by microdilution method; assay type: functional; in short: as §3
Aspergillus nidulans = assay: Antifungal activity against Aspergillus nidulans ATCC 38163 after 48 hrs by microbroth dilution method; assay type: functional; details: ATCC 38163, 48 h
In short: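 Filamentous fungus MIC by broth microdilution, run in duplicate. All compounds are read as MIC-0 (complete inhibition).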

Candida albicans [21] = assay: Antifungal activity against azole-susceptible Candida albicans ATCC MYA-2310 after 48 hrs by microbroth dilution method; assay type: functional; details: ATCC MYA-2310, 48 h; in short: as §1
[22] = system: Mycobacterium tuberculosis; assay: Activity of Mycobacterium tuberculosis Eis assessed as compound acetylation activity by Ellman's method
Enterobacter cloacae = assay: Antibacterial activity against Enterobacter cloacae ATCC 13047 by microdilution method; assay type: functional; in short: as §2
[23] = Activity of AAC(6')-1e/APH(2'')-1a (unknown origin) assessed as compound acetylation activity by Ellman's method
Acinetobacter baumannii = assay: Antibacterial activity against Acinetobacter baumannii ATCC 19606 by microdilution method; assay type: functional; in short: as §2

## CCCCCCCCCCCCCCCCSC[C@@H]1O[C@@H](O[C@@H]2[C@@H](O)[C@H](O[C@@H]3O[C@@H](CN)[C@H](O)[C@@H](O)[C@@H]3N)[C@@H](N)C[C@H]2N)[C@@H](O)[C@H](N)[C@H]1O (stereo in doubt)
Candida albicans [1]
  MIC: 3.9 µg/mL (≈ 5.39 µM)
Candida albicans [2]
  MIC: 3.9 µg/mL (≈ 5.39 µM)
Klebsiella pneumoniae
  MIC: > 128 µg/mL
Salmonella enterica
  MIC: > 128 µg/mL
Staphylococcus aureus [3]
  MIC: 128 µg/mL (≈ 177 µM)
Candida albicans [4]
  MIC: 3.9 µg/mL (≈ 5.39 µM)
Candida albicans [5]
  MIC: 3.9 µg/mL (≈ 5.39 µM)
Bacillus subtilis
  MIC: > 128 µg/mL
Staphylococcus aureus [6]
  MIC: 128 µg/mL (≈ 177 µM)
Serratia marcescens
  Activity: inactive
[7]
  hemolysis at 1 h, 7.8 ug/ml: 16%
Pseudomonas aeruginosa
  MIC: > 128 µg/mL
[8]
  Activity: inactive
Staphylococcus aureus [9]
  MIC: > 128 µg/mL
[10]
  MIC: 8 µg/mL (≈ 11 µM)
[11]
  MIC: > 128 µg/mL
Candida albicans [12]
  MIC: 3.9 µg/mL (≈ 5.39 µM)
[13]
  Activity: inactive
[14]
  Activity: Toxic
[15]
  hemolysis at 1 h, 62.5 ug/ml: 81%
Staphylococcus aureus [16]
  MIC: > 128 µg/mL
[17]
  Activity: inactive
Staphylococcus aureus [18]
  MIC: > 128 µg/mL
Enterococcus
  MIC: 128 µg/mL (≈ 177 µM)
Candida albicans [19]
  MIC: 3.9 µg/mL (≈ 5.39 µM)
Escherichia coli
  MIC: > 128 µg/mL
Staphylococcus aureus [20]
  MIC: > 128 µg/mL
Aspergillus nidulans
  MIC: 1.95 µg/mL (≈ 2.69 µM)
Candida albicans [21]
  MIC: 3.9 µg/mL (≈ 5.39 µM)
[22]
  Activity: inactive
Enterobacter cloacae
  MIC: > 128 µg/mL
[23]
  Activity: inactive
Acinetobacter baumannii
  MIC: > 128 µg/mL
